Results from ChEMBL document CHEMBL1125195, “Novel compounds possessing potent cAMP and cGMP phosphodiesterase inhibitory activity. Synthesis and cardiovascular effects of a series of imidazo[1,2-a]quinoxalinones and imidazo[1,5-a]quinoxalinones and their aza analogues” (J Med Chem, 1991).

What was measured:
Canis familiaris [1] = organism: Canis familiaris; assay: In vitro vascular relaxation in canine mesenteric veins precontracted with phenylephrine.; assay type: functional; settings: Canis lupus familiaris, Mesenteric vein
Procedure, shortened: (§1)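 Isolated vessels in warm PSS. Arteries constricted with prostaglandin F2α, veins with phenylephrine. Cumulative drug challenges, each added after relaxation plateaued. Delta force is expressed as % of agonist actual force (total minus basal) and as % of maximal relaxation. EC50 is found by linear interpolation between the points bracketing 50% relaxation. Afterwards tissues were rinsed every 10 min, reconstricted, and challenged with acetylcholine (arteries) or thrombin (veins).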

[2] = In vitro increase in contractile force in ferret papillary muscle strips.; assay type: functional, Mustela putorius furo, Muscle tissue
Procedure, shortened: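 Ferret papillary muscle; value is drug concentration (μM) giving a 20% rise in contractile force. Mean of at least two determinations, ranges within ±10%. Inotropic effect also tested with 1 μM propranolol co-administered. NR means not reached at 100 μM.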

Canis familiaris [3] = organism: Canis familiaris; assay: In vitro vascular relaxation in canine coronary arteries precontracted with prostaglandin F2alpha.; assay type: functional; settings: Canis lupus familiaris; procedure, shortened: as §1
[4] = Inhibition of crude cGMP phosphodiesterase from canine thoracic aorta; assay type: tissue-based, Canis lupus familiaris
Procedure, shortened: (§2)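 Crude homogenates: cAMP PDE from canine cardiac tissue, cGMP PDE from canine thoracic aorta. Value is drug concentration (μM) giving 50% inhibition. Mean of at least three determinations, ranges within ±10%.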

[5] = Inhibition of crude cAMP phosphodiesterase from canine […]; design: species or system Canis lupus familiaris; procedure, shortened: as §2
Canis familiaris [6] = assay: Percent change in heart rate after intravenous administration in anesthetized dogs at 1.0 mg/kg (NC<10%); assay type: functional, organism-based; design: dose 1 mg/kg; settings: Canis lupus familiaris
Canis familiaris [7] = assay: Percent change in left ventricle contractile force in anesthetized dogs after intravenous administration at 3.0 mg/kg; assay type: functional, Canis lupus familiaris, Heart left ventricle
Canis familiaris [8] = assay: Percent change in left ventricle contractile force in anesthetized dogs after intravenous administration at 1.0 mg/kg; assay type: functional, Canis lupus familiaris, Heart left ventricle
Canis familiaris [9] = assay: Percent change in left ventricle contractile force in anesthetized dogs after intravenous administration at 0.3 mg/kg (NC <10%); assay type: functional, organism-based; design: dose 0.3 mg/kg; settings: Canis lupus familiaris, Heart left ventricle
Canis familiaris [10] = assay: Percent change in heart rate after intravenous administration in anesthetized dogs at 3.0 mg/kg; assay type: functional, Canis lupus familiaris
Canis familiaris [11] = assay: Percent change in heart rate after intravenous administration in anesthetized dogs at 0.3 mg/kg (NC<10%); assay type: functional, organism-based; design: dose 0.3 mg/kg; settings: Canis lupus familiaris
Canis familiaris [12] = assay: Percent change in mean arterial blood pressure after intravenous administration in anesthetized dogs at 1.0 mg/kg (NC<10%); assay type: functional, organism-based; design: dose 1 mg/kg; settings: Canis lupus familiaris
Canis familiaris [13] = assay: Percent change in mean arterial blood pressure after intravenous administration in anesthetized dogs at 3.0 mg/kg; assay type: functional, Canis lupus familiaris
Canis familiaris [14] = assay: Percent change in mean arterial blood pressure after intravenous administration in anesthetized dogs at 0.3 mg/kg (NC<10%); assay type: functional, organism-based; design: dose 0.3 mg/kg; settings: Canis lupus familiaris
Canis familiaris [15] = assay: Percent change in left ventricle contractile force in anesthetized dogs after intravenous administration at 0.3 mg/kg; assay type: functional, Canis lupus familiaris, Heart left ventricle
Canis familiaris [16] = assay: Percent change in mean arterial blood pressure after intravenous administration in anesthetized dogs at 0.1 mg/kg; assay type: functional, Canis lupus familiaris
[17] = Inhibition of crude cGMP phosphodiesterase from canine thoracic aorta (NR = no effect at 100 uM); assay type: tissue-based, Canis lupus familiaris; procedure, shortened: as §2
Canis familiaris [18] = assay: Percent change in left ventricle contractile force in anesthetized dogs after intravenous administration at 0.03 mg/kg; assay type: functional, Canis lupus familiaris, Heart left ventricle
Canis familiaris [19] = assay: Percent change in heart rate after intravenous administration in anesthetized dogs at 0.1 mg/kg; assay type: functional, Canis lupus familiaris
Canis familiaris [20] = assay: Percent change in mean arterial blood pressure after intravenous administration in anesthetized dogs at 0.03 mg/kg (NC<10%); assay type: functional, organism-based; design: dose 0.03 mg/kg; settings: Canis lupus familiaris
Canis familiaris [21] = assay: Percent change in heart rate after intravenous administration in anesthetized dogs at 0.3 mg/kg; assay type: functional, Canis lupus familiaris
Canis familiaris [22] = assay: Percent change in left ventricle contractile force in anesthetized dogs after intravenous administration at 0.1 mg/kg; assay type: functional, Canis lupus familiaris, Heart left ventricle
Canis familiaris [23] = assay: Percent change in heart rate in anesthetized dogs after intravenous administration at 0.03 mg/kg; assay type: functional, Canis lupus familiaris
Canis familiaris [24] = assay: Percent change in mean arterial blood pressure after intravenous administration in anesthetized dogs at 0.3 mg/kg; assay type: functional, Canis lupus familiaris
Canis familiaris [25] = assay: Percent change in heart rate after intravenous administration in anesthetized dogs at 1.0 mg/kg; assay type: functional, Canis lupus familiaris

| EC50 (Canis familiaris [1]) [µM] | EC50 (Canis familiaris [3]) [µM] | IC50 [4] [µM] | IC50 [5] [µM] | Structure (SMILES) | CFC20 [2] [µM] | also measured |
| --- | --- | --- | --- | --- | --- | --- |
| 2 | 24 | 3 | 1 | Cc1nccn1-c1ccc2nc(O)c3cnc(C)n3c2n1 | 0.4 |  |
| 10 | 11 | 27 | 44 | Oc1nc2cccnc2n2ccnc12 | 2.2 | Delta (Canis familiaris [6]): <10% change from control; Delta (Canis familiaris [7]): 81%; Delta (Canis familiaris [8]): 42%; Delta (Canis familiaris [9]): <10% change from control; Delta (Canis familiaris [10]): 24%; Delta (Canis familiaris [11]): <10% change from control; Delta (Canis familiaris [12]): <10% change from control; Delta (Canis familiaris [13]): -40%; Delta (Canis familiaris [14]): <10% change from control |
| 0.4 | 5.1 | 36 | 42 | Cc1cn2c(n1)c(O)nc1ccccc12 | 11 |  |
| 9.3 | 14 | 39 | 5 | Oc1nc2ccc(-n3ccnc3)nc2n2ccnc12 | 0.5 |  |
| 2.2 | 5.2 | 5 | 5 | CCc1ncc2c(O)nc3ccncc3n12 | 0.3 |  |
| 2.8 | 49 | 27 | 16 | Cc1ncc2c(O)nc3ccccc3n12 | 2.1 |  |
| 0.4 | 1.7 | 4 | 2 | CCc1nc(C)c2c(O)nc3ccc(-n4ccnc4)cc3n12 | 0.6 |  |
| 0.7 | 1.6 |  | 6 | Cc1[nH]c(=O)c(C#N)cc1-c1ccncc1 [MILRINONE] | 0.5 | Delta (Canis familiaris [15]): 82%; Delta (Canis familiaris [16]): -15%; IC50 [17]: Not reached; Delta (Canis familiaris [18]): 31%; Delta (Canis familiaris [19]): 20%; Delta (Canis familiaris [20]): <10% change from control; Delta (Canis familiaris [21]): 34%; Delta (Canis familiaris [22]): 58%; Delta (Canis familiaris [23]): 12%; Delta (Canis familiaris [24]): -33% |
| 1.1 | 5.5 | 24 | 6 | Cc1nccn1-c1ccc2nc(O)c3cnc(C)n3c2c1 | 1.2 |  |
| 3.4 | 11 | 38 | 22 | CCc1nc(C)c2c(N)nc3ccccc3n12 |  |  |
| 0.8 | 1.7 | 0.4 | 2 | CCc1nc(C)c2c(O)nc3ccccc3n12 | 0.2 | Delta (Canis familiaris [15]): 39%; Delta (Canis familiaris [7]): 135%; Delta (Canis familiaris [8]): 85%; Delta (Canis familiaris [25]): 42%; Delta (Canis familiaris [21]): 22%; Delta (Canis familiaris [10]): 65%; Delta (Canis familiaris [12]): <10% change from control; Delta (Canis familiaris [13]): -40%; Delta (Canis familiaris [14]): <10% change from control |
